High-throughput results from PubChem BioAssay.
Shown are actives, neighbours in structure and some others; about 1.9% of the full set was active somewhere.
bCat nuc transl: modulators of beta-catenin nuclear translocation; HeLa beta-catenin nuclear translocation, immunofluorescence imaging; nuclear translocation activity, % at 5 µM; hit rate 0.3% among 190,000; AID 1665;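 active = nuclear translocation activity above 50% at 5 µM, with a well cell count of 50 or more; inconclusive = wells under 50 cells across six images, flagged as toxic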;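 note: per-cell ratio of nuclear to cytoplasmic median beta-catenin stain intensity; plate controls were DMSO negative control for no effect and GSK-3 inhibitor IX positive control for full effect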
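assay system = human HeLa cells, endogenous beta-catenin | times = compound treatment 24 h, 37°C, 5% CO2 | detection = Anti-beta-catenin immunofluorescence on PFA-fixed, Triton-permeabilized cells, DAPI nuclei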
HSV augment: HSV replication enhancement | HSV replication augmentation in cells, fold increase | maximum fold increase | hit rate 0.005% among 220,000; in the data active = maximum fold increase above about 1.5; inconclusive = no clear call, values can overlap the other calls; tested in PC3 cells
MT stabilize HCS: stabilizes microtubules in HeLa cells. HeLa tubulin immunostaining HCS, 24 h; share of cells brighter than vehicle mean+2SD. % tubulin-high responders, % at 10 µM. hit rate 0.83% among 200,000. AID 2205;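 active = plate Z-score above 3 for both tubulin-high and condensed-nucleus cell shares, with cell loss under 80%, at 10 µM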;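 note: anti alpha tubulin signal scored within the nucleus-defined area of each cell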
Furin inhibitor: inhibitors of human furin | P09958 | purified furin, fluorogenic substrate cleavage | inhibition, % at 20 µM or 30 µM | hit rate 0.061% among 220,000; in the data active = inhibition above about 25%
Target sequence (P09958 108-714 limits assumed): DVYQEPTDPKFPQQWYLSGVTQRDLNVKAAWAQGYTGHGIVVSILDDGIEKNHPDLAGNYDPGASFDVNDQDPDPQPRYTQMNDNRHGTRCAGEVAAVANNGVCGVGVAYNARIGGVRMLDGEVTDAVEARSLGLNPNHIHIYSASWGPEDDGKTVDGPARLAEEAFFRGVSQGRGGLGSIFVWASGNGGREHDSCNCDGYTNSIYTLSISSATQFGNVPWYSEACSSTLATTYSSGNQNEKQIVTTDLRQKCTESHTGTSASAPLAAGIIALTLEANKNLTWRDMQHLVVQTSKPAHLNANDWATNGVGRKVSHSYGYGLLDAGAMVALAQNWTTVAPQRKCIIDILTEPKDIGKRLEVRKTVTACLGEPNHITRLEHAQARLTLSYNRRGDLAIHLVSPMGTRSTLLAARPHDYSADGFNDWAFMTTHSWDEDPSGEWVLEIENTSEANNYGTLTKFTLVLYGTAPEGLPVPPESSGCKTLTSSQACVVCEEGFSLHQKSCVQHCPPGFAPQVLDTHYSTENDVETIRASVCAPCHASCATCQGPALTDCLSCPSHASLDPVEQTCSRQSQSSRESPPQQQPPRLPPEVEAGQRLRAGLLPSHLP
Ins promoter up: MIN6 insulin promoter up-regulation; MIN6 insulin promoter-GFP reporter, high-content imaging; hits give high values; z-score at 5 µM; hit rate 0.3% among 190,000;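 active = z-score above 3 at 5 µM with at least 500 cells counted in the well; inconclusive = wells under 500 cells, flagged as cytotoxic or low count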
Autophagy HCS: autophagy modulation, high-content screen. calls only at 10 µM (by protocol). hit rate 0.98% among 190,000. MEF GFP-LC3 puncta imaging; test concentration mostly 10 µM;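 active = percentage of spot-positive cells more than 3 SD above its plate mean, without a fluorescence outlier flag or 80% toxicity; inconclusive = no clear call, values can overlap the other calls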;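 note: spot-positive cell cutoff set from DMSO-treated cells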
Active calls of the source: *; i = inactive; ? = inconclusive; . = no result given; + = active, no number.

SMILES	bCat nuc transl	HSV augment	MT stabilize HCS	Furin inhibitor	Ins promoter up	Autophagy HCS
CCCCN(CCCNC(=O)CN1C(=O)COc2ccccc21)c1ccccc1	0	i	2	-12	0.24	+
CC(=O)Nc1ccc(/C=C(\C#N)C(=O)NCc2ccccc2)cc1	.	i	2	13	0.28	i
Cc1csc2ncnc(N3CCN(C(=O)Nc4ccc(OC(F)(F)F)cc4)CC3)c12	1	i	.	-13	.	.
COc1cccc(NC(=O)N2CCCC2)c1	0	i	2	-17	0.51	i
O=C(NCc1ccccn1)c1nnc(Cc2ccc(Cl)cc2)o1	5	.	3	4	-0.69	i
CCc1nc(SCC(=O)N2c3ccccc3CC2C)c2c(C)c(C)sc2n1 (centres undefined)	4	i	1	-24	1.7	i
CCCCNS(=O)(=O)/C=C/c1ccccc1	3	i	2	-7	-0.12	+
COC(=O)CC/C(O)=C1\C(=O)CC(C)(C)CC1=Nc1ccccc1OC	-3	i	17*	-14	.	i
CCOc1cc(-c2c(C#N)c(N)nc3c2CCCC3C)ccc1O (centres undefined)	.	i	23*	0	-0.45	i
CCc1nnc2n1N=C(c1ccc(-c3cc(Cl)ccc3Cl)o1)CS2	0	i	8	3	-0.58	+
Cc1cc(C)n(-c2nnc3c4ccccc4n(C)c3n2)n1	0	i	.	-13	-0.16	.
O=C(COC(=O)c1ccc[nH]c1=O)NCC1CCCO1 (centres undefined)	1	i	4	30*	.	i
CCCCCCCCCn1c2c(c(=N)c3c1CCC3)CCCC2	7	i	26*	-20	-2.6	i
c1ccc2c(c1)OCCOCCOc1ccccc1OCCOCCO2	.	i	4	-9	-0.26	i
COc1ccc(/C=N/NC(=O)c2cccnc2)cc1Cn1nc([N+](=O)[O-])c(Br)c1C	-5	i	27*	-13	0.63	+
CSc1cccc(NC(=O)c2c(Cl)cnn2C)c1	-4	i	5	-4	0.51	i
COC(=O)CSc1nc2cc(C)ccc2cc1C#N	-6	i	3	-25	-0.39	i
CN(C)CCN(Cc1cc2cc3c(cc2[nH]c1=O)OCO3)C(=S)NCC1CCCO1 (centres undefined)	0	i	1	-25	-0.35	i
CSc1nc2ccccc2cc1/C=C(\C#N)c1cccc(Cl)c1	0	i	34*	-15	-0.13	+
CN1/C(=C/C(=O)c2ccc(Cl)cc2)Sc2cc3c(cc21)OCO3	4	i	3	-15	-0.73	+
COc1ccc(NC(=O)CSc2nc3ccccc3c(=O)n2Cc2cccs2)c(OC)c1	-4	i	4	-27	0.15	i
COc1ccccc1C(=O)NC(C)C(c1cccs1)N1CCOCC1 (centres undefined)	.	i	3	31*	-0.2	i
C=CCCC(=O)Nc1nc(C)c(-c2csc(Nc3cc(Cl)ccc3OC)n2)s1	4	i	54*	-17	-1.1	i
COc1cc(CNCCO)cc(Cl)c1OCc1ccc(Cl)cc1Cl	7	i	30	4	.	+
Cc1nn(-c2ccccc2)c(N)c1N=Nc1ccccc1	11	i	10	-5	-1.1	i
SMILES	bCat nuc transl	HSV augment	MT stabilize HCS	Furin inhibitor	Ins promoter up	Autophagy HCS
Cc1cc(/C=N/NC(=O)c2ccccc2F)c(C)n1-c1ccccc1	1	i	4	-12	0.05	i
Cc1c(C(=O)O)cccc1-c1ccc(/C=C2/NC(=O)N(c3ccccc3)C2=O)o1	-1	i	1	-32	3.9*	i
CCNc1ccc(Br)cc(C(=O)/C=C/c2ccc(Cl)cc2)c1=O	-2	i	16*	-17	1.1	i
CCN1C(=O)N(C(C)=O)C2C1N(C(C)=O)C(=O)N2C(C)=O (centres undefined)	1	i	5	-23	0.84	i
O=C(Cc1ccc(-c2ccccc2)cc1)NCc1ccccc1	55*	i	6	0	-1.1	i
COc1ccc(CSCC(=O)N/N=C/c2ccccc2O)cc1	0	i	3	-6	0.19	+
O=C(NC1CCN(Cc2ccccc2)CC1)c1ccc(S(=O)(=O)NCc2ccco2)cc1	2	i	3	-9	-0.54	+
Cc1cccc(-c2nc(C#N)c(NCc3ccco3)o2)c1	0	i	.	-42	-1.1	.
CC(/C=N/NC(=O)c1cc(-c2cccnc2)nc2c1c(C)nn2-c1ccccc1)=C\c1ccccc1	-2	i	5	-2	-0.72	+
O=c1cc(O)c2sc3nc(-c4ccccc4)cc(C(F)(F)F)c3c2[nH]1	-2	i	3	4	1.2	i
CC(=O)N1CCc2cc(N=NC3=C(O)CC(C)(C)CC3=O)ccc21	-2	i	3	-5	-0.47	i
CC(=O)c1ccc(OCCCC(=O)n2nnc3ccccc32)cc1	1	i	2	-6	0.4	+
CC(=O)N(Cc1ccccc1)c1ccccc1C(=O)O	0	i	.	-9	0.21	.
NNC(=O)c1oc2nc(-c3ccco3)cc(-c3ccco3)c2c1N	0	?	.	25*	0.78	.
Nc1c(C(=O)N/N=C/c2ccc([N+](=O)[O-])cc2)sc2nnc(-c3ccccc3)c(-c3ccccc3)c12	0	i	.	-3	-0.4	.
COc1ccccc1-c1nnc2n1N=C(c1ccc(O)c(O)c1)CS2	41	i	21*	-6	-3	i
CC(NC(=O)c1cccc(Cn2cc([N+](=O)[O-])cn2)c1)c1ccc(C(C)(C)C)cc1 (centres undefined)	.	i	46*	-15	.	i
COc1ccccc1[C@@H]1C(c2ccc(F)cc2)=NN(c2ccccc2)[C@H]1C(=O)N1CCOC1=O	.	i	3	-16	-0.03	+
C/C(=N\O)C1CCCCC1	0	i	.	-8	-0.04	.
COc1ccc(CNCC(=O)Nc2ccccc2-n2cccc2)cc1	43	i	33*	-22	1.9	i
Cc1csc(NC(=O)CSc2nnc3c4ccccc4nc(C(C)(C)C)n23)n1	58*	i	46*	-15	-1.1	i
C/C(=N\NC(=S)NC(C)C)c1ccco1	0	i	3	-14	1.5	i
COc1cccc(NC(=O)C(c2ccccc2)N2CCNC(=O)C2)c1 (centres undefined)	-1	i	2	-15	-0.04	i
COc1ccc2[nH]c(-c3cccc(F)c3)cc(=O)c2c1	.	i	13	-19	1.6	i
COc1ccc(Nc2nnc(SCc3cn4c(C)cccc4n3)s2)cc1	10	i	19*	-19	.	i
COc1cc(OC)cc(C(=O)Nc2c(F)cccc2F)c1	-1	i	4	-14	0.2	i
CCS(=O)(=O)N1Cc2ccccc2CC1C(=O)Nc1ncc(C)s1 (centres undefined)	0	i	4	-9	-0.3	+
